Screening results (PubChem)
A selection: hits, their analogues and other compounds. The true share with any hit is near 4.6%.
GPR7 antagonist: blocks human GPR7 receptor signaling. 290,000 compounds, 1.1% hits. GPR7-expressing cells, fluorescence antagonist assay. inhibition, % at 4.4 µM; in the data active = inhibition above about 16%, passing the limit was not always enough;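 also: cells stimulated with the agonist NPW; 0% = agonist with vehicle and 100% = vehicle without agonist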
OX1R antag-1: OX1R (human) antagonism; O43613; inhibition, % at 6.6 µM; OX1R-expressing cells, FRET antagonist read-out; 330,000 compounds, 1.8% hits; in the data active = inhibition mostly above about 38%, no sharp cut-off; inactive = mostly below about 40%;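 also: 0% = agonist challenge alone and 100% = reference antagonist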
TAAR1 antagonist: antagonists of human TAAR1 | CHO RD-HGA16 TAAR1, Fluo-8 calcium fluorescence, antagonist | Q96RJ0 | 360,000 compounds, 1.5% hits | inhibition, % at 3 µM;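 active = inhibition above a per-plate cutoff, the mean inhibition of test compounds on that plate plus 3 SD, cut at about 49% in these data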;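 also: 0% = DMSO plus EC80 beta-PEA response and 100% = DMSO alone without agonist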
Target sequence (Q96RJ0 whole entry, looked up): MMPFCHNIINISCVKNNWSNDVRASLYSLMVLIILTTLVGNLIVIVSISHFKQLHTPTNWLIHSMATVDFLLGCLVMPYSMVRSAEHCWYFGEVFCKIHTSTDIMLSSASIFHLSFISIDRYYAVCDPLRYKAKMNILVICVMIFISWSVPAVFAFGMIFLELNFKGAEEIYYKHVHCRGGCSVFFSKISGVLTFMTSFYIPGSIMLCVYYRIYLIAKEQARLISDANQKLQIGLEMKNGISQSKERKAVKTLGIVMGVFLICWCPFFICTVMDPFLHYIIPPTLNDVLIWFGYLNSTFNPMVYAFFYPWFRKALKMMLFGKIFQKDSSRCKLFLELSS
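Test system: CHO RD-HGA16 cells bearing hTAAR1 | Reagent: β-PEA, EC80 | Compound dosing: 3 µM, single point | Schedule: Dye loading 75 min at 37 °C, then 30 min room temperature | Signal: Calcium fluorescence with Fluo-8 | Evaluation: Percent inhibition of PEA-evoked calcium signal, max/basal emission ratio | Control set: DMSO-only wells and EC80 β-PEA-stimulated wells | Repeats: Singlicate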
CHO parental Ca: signal in parental CHO cells, OX1R antagonist counter-screen | parental CHO-K1, ATP-induced calcium, Fluo-8 fluorescence | inhibition, % at 5.6 µM | 330,000 compounds, 0.63% hits;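 active = inhibition above that plate's mean sample inhibition plus 3 SD, cut at about 26% in these data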;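 also: 0% = ATP-challenged DMSO wells and 100% = DMSO wells without ATP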
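Measured by: calcium-sensitive Fluo-8 fluorescence / Test system: CHO parental line / Controls: ATP-challenged DMSO wells low, unchallenged DMSO wells high / Measure: % inhibition / Compound: single nominal dose of 5.6 µM per compound / Replicates: single well per compound, no replicates / Reagent: ATP as calcium-mobilizing challenge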
TAAR1 agonist: agonists of human TAAR1; Q96RJ0; CHO RD-HGA16 TAAR1, Fluo-8 calcium fluorescence; vehicle wells 0%, saturating PEA agonist 100%; activation, % at 3 µM; 360,000 compounds, 0.99% hits;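 active = activation above the mean activation of all test compounds in the run plus 3 SD, cut at about 38% in these data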
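Repeats: no replicates (n 1) | Material: CHO-derived RD-HGA16 cells with stable Gα16 and human TAAR1 | Technique: Kinetic Fluo-8 calcium fluorescence | Schedule: 17-24 h seeding, 75 min 37 °C dye, 30 min RT | Evaluation: % activation from peak over basal fluorescence ratio, DMSO-to-PEA scaled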
OX1R antag-2: human HCRTR1 antagonism. CHO/OX1R cells, Fluo-8 calcium fluorescence, orexin A. AID 434989. O43613. inhibition, % at 5 µM. 330,000 compounds, 0.43% hits;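 active = inhibition above its plate's threshold, mean inhibition of all tested compounds on the plate plus 3 SD, cut at about 37% in these data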;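 also: 0% = orexin A challenge wells and 100% = SB-334867-A antagonist wells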
GPR7 antag cf: human GPR7 antagonism, confirmation assay | shares compounds with GPR7 antagonist | GPR7-expressing cells, calcium fluorescence antagonist mode | inhibition, % at 4.4 µM | 2,400 compounds, 52% hits; in the data active = inhibition above about 24%;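 also: stimulated with the GPR7 agonist NPW; 0% = agonist plus vehicle and 100% = vehicle alone without agonist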
MCHR1 antagonist: antagonizes human MCHR1, a GPR7 antagonist counter-screen; shares compounds with GPR7 antagonist; MCHR1-expressing cells, fluorescence antagonist assay; inhibition, % at 4.4 µM; 2,400 compounds, 62% hits; in the data active = inhibition above about 22%;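 also: 0% = vehicle with agonist and 100% = vehicle without agonist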
The depositor's hits bear a star; . = no result given.

SMILES	GPR7 antagonist	OX1R antag-1	TAAR1 antagonist	CHO parental Ca	TAAR1 agonist	OX1R antag-2	GPR7 antag cf	MCHR1 antagonist
O=S(=O)(NCCc1cn2ccccc2n1)c1ccc2c(c1)OCCO2	-4	0	-21	-2	1	-19	.	.
CCOC(=O)C1(CCOc2ccccc2)CCN(Cc2cccc(OC)c2OC)CC1	32*	22	-3	37*	5	-17	24*	54*
Cn1c(=O)c(=O)n(C)c2cc(N3CCCCC3)c(NS(=O)(=O)c3ccc(Br)cc3)cc21	-11	20	-35	-24	-1	-45	.	.
O=C(Sc1ccccc1)c1cccc(Cn2cc(C(F)(F)F)ccc2=O)c1	-8	0	-11	0	-1	14	.	.
COc1ccc(-n2c(-c3ccc(Cl)cc3)c[n+]3c2CCc2ccccc2-3)cc1	31*	6	5	-3	10	-21	33*	35*
CN(C)c1ccc(/C=N\NC(=O)c2cccc3cc[nH]c23)cc1	0	11	-1	-14	2	-16	.	.
CCC(=O)N(C(=O)CC)N1CCN(c2ccncc2S(=O)(=O)N2CCCCC2)CC1	34*	14	-4	-19	3	-31	45*	30*
Cc1cc(C)n2nc(CC#N)c(C#N)c2n1	1	27	5	4	0	8	.	.
O=C(Nc1cccc(S(=O)(=O)N2CCCCC2)c1)c1ccc2c(=O)n3c(nc2c1)CCCCC3	28*	20	61*	-3	10	-20	15	77*
Cn1cccc1C(=O)NC(=O)COC(=O)CNC(=O)CNC(=O)c1ccc(Cl)cc1Cl	27*	16	5	-22	3	-10	8	1
CCCCn1c(N)c(N(Cc2ccccc2OC)C(=O)COc2ccccc2C#N)c(=O)[nH]c1=O	27*	12	-14	-13	0	-2	2	3
Clc1ccc(CSc2ncnc3nc[nH]c23)cc1	-2	2	4	-12	3	0	.	.
Cc1ccc(C)c(N2CCN(C(=O)C3CCN(S(=O)(=O)c4c(C)noc4C)CC3)CC2)c1	32*	19	-7	22	2	7	21	47*
CC1CCCCC1NC(=O)CN1C(=O)CSc2cc(S(=O)(=O)N3CCCCCC3)ccc21 (configuration not stated)	28*	9	5	-18	3	-15	23	18
CC(NCc1ccc(-c2ccccc2)cc1)C(O)c1ccccc1 (configuration not stated)	31*	10	31	5	27	-4	25*	51*
CCCc1cnc(NCCNCC(O)COc2ccc(Cl)c(Cl)c2)nc1 (configuration not stated)	23*	-2	-16	4	22	-27	31*	52*
CC(=O)c1ccc(S(=O)(=O)N2CCN(C(C)C(=O)N(C)Cc3ccccc3)CC2)cc1 (configuration not stated)	.	4	-25	-28	3	-26	.	.
CCOc1ccc(NC(=O)Nc2nc(SCC)ns2)cc1	25*	41	18	37*	6	-5	33*	66*
CC1=NN(C(N)=S)C(=O)C1N=Nc1ccc(O)cc1 (configuration not stated)	0	.	5	.	2	.	.	.
S=C(NCc1ccccc1Cl)NC1CCCC1	21*	14	-17	-6	5	-6	-4	19
Cc1cc(OCC(=O)Nc2ccncc2)ccc1Br	23*	49	14	41*	12	48*	36*	50*
N/C(=N\OC(=O)CCCN1C(=O)c2ccccc2C1=O)c1ccc(Br)cc1	-3	19	14	-5	11	-16	.	.
COc1cccc(-c2nc(-c3cccs3)no2)c1	-6	18	-16	-11	8	-12	.	.
CNc1nc(-c2ccccc2)[n+](-c2ccc(C)cc2)s1	-4	10	-6	-15	0	-18	.	.
CC(C)CNS(=O)(=O)c1ccc(S(=O)(=O)N2CCC3(CC2)OCCO3)cc1	7	15	0	-1	7	-17	.	.
